Experimental data published in ChEMBL document CHEMBL1136656, “Synthesis and Biological activity of kappa opioid receptor agonists. Part 2: preparation of 3-aryl-2-pyridone analogues generated by solution- and solid-phase parallel synthesis methods” (Bioorg Med Chem Lett, 2003).

Assays:
[1] = molecular target: T1, Kappa-type opioid receptor (Homo sapiens, UniProt P41145); assay: Inhibition of [125I]-(D-Pro10)-Dynorphin A binding to human kappa opioid receptor from membranes of HEK293 cells; type: cell membranes
T1 sequence (P41145 whole entry): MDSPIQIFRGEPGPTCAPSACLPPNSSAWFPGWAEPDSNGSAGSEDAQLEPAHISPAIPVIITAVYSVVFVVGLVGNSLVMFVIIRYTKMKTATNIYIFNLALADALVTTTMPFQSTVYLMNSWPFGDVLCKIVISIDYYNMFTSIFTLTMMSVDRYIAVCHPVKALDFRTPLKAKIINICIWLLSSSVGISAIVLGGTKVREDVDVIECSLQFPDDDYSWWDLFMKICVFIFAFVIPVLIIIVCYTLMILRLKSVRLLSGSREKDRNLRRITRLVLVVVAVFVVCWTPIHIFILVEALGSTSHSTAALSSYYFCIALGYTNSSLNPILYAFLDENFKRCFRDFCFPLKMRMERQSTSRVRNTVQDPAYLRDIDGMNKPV
Method in brief: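 Classical filter binding on membranes from HEK293 cells overexpressing human kappa opioid receptor, measuring displacement of [125I]-(D-Pro10)-Dynorphin A. Purified compounds were run as full dose–response curves and reported as mean IC50 ± SEM. Crude or partially purified mixtures were screened at a single concentration for percent inhibition of radioligand binding.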

[2] = molecular target: Delta-type opioid receptor (Homo sapiens, UniProt P41143); assay: Inhibition of [125I]deltorphin binding to human delta opioid receptor from membranes of HEK293 cells; type: cell membranes
Chain of Delta-type opioid receptor (P41143 whole entry): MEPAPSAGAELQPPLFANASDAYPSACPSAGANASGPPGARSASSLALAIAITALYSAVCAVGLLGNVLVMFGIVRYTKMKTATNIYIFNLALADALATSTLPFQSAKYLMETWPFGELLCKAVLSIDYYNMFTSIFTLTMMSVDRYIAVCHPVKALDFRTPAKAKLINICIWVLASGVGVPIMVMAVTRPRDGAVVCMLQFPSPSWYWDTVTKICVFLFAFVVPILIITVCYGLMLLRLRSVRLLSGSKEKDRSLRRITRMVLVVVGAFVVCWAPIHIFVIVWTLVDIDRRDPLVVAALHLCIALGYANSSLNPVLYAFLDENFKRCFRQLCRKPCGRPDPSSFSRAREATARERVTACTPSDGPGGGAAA
Method in brief: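 Displacement of [125I]-Deltorphin from membranes of HEK293 cells overexpressing human delta opioid receptor, read by classical filter binding. IC50 came from full dose–response curves on purified material, in single determinations.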

Mu-type opioid receptor = Mu-type opioid receptor (Homo sapiens, UniProt P35372); assay: Inhibition of [125I]Enkephalin binding to human mu opioid receptor from membranes of HEK293 cells; type: cell membranes
Chain of Mu-type opioid receptor (P35372 whole entry): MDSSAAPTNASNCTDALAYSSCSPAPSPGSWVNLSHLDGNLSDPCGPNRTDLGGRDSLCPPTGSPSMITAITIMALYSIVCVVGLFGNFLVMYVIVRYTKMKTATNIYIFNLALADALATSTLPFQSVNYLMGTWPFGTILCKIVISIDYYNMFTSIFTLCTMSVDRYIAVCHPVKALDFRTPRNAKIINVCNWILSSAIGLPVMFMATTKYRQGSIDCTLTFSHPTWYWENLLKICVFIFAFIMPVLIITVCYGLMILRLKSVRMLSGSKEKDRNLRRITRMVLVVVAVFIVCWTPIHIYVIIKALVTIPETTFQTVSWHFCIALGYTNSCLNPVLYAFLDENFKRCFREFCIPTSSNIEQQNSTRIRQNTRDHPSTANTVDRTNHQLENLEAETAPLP
Method in brief: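 Filter binding on membranes of HEK293 cells overexpressing human mu opioid receptor, measuring displacement of [125I]-Enkephalin. IC50 came from full dose–response curves on purified material, in single determinations.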

[3] = molecular target: T1, Kappa-type opioid receptor; assay: Inhibitory concentration against [125I]-(D-Pro10)-Dynorphin A binding to human kappa opioid receptor from membranes of HEK293 cells; type: cell membranes; conditions: concentration not given here
Method in brief: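 Filter binding on membranes from HEK293 cells overexpressing the human kappa opioid receptor. Displacement of [125I]-(D-Pro10)-Dynorphin A was measured, with full dose–response curves on purified material. IC50 is the mean of determinations, quoted with SEM.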

[4] = molecular target: T1, Kappa-type opioid receptor; assay: Effective dose for agonistic activity towards human kappa opioid receptor from membranes of HEK293 cells was determined by radiolabeled [35S]GTP-gamma-S, assay; type: functional, cell membranes

Structure (SMILES) | IC50 [1] [nM] | IC50 [2] [µM] | IC50 (Mu-type opioid receptor) [µM] | inhibition [3] [%] | ED50 [4] [nM] | IC50 ([2]; hek293) [µM] | IC50 (Mu-type opioid receptor; hek293) [µM]
O=c1c(-c2ccccc2)cncn1C(CN1CCCC1)c1ccccc1 (stereo unspecified) | 1760 |  |  |  |  |  | 
O=c1c(-c2ccc(C(F)(F)F)cc2)cccn1C(Cn1ccnc1)c1ccccc1 (stereo unspecified) | > 10000 |  |  |  |  |  | 
O=c1c(Nc2ccccc2)cccn1C(CN1CCCC1)c1ccccc1 (stereo unspecified) | > 1000 |  |  |  |  |  | 
COc1cccc(OC)c1-c1cccn(C(CN2CCC(O)C2)c2ccccc2)c1=O (stereo unspecified) | 9.8 | > 10 | 3.91 |  |  |  | 
O=c1c(-c2ccc(F)cc2)cccn1C(CN1CCC(O)C1)c1ccccc1 (stereo unspecified) | 33 | > 10 | > 10 |  |  |  | 
O=c1c(-c2ccccc2)nccn1C(CN1CCCC1)c1ccccc1 (stereo unspecified) | 2450 |  |  |  |  |  | 
O=c1c(-c2ccc(C(F)(F)F)cc2)cccn1C(CN1CCOCC1)c1ccccc1 (stereo unspecified) | 700 | > 10 | > 10 |  |  |  | 
COc1ccccc1-c1cccn(C(CN2CCC(O)C2)c2ccccc2)c1=O (stereo unspecified) | 94 | > 10 |  |  |  |  | 
O=C1COc2ccc(C(CN3CCCC3)n3cccc(-c4ccc(C(F)(F)F)cc4)c3=O)cc2N1 (stereo unspecified) | 57 | > 10 | > 10 |  |  |  | 
Cc1ccc(Nc2cccn(C(CN3CCCC3)c3ccccc3)c2=O)cc1 (stereo unspecified) | 94 | > 10 |  |  |  |  | 
O=c1c(-c2cccc(OC(F)(F)F)c2)cccn1C(CN1CCC(O)C1)c1ccccc1 (stereo unspecified) | 22 | > 10 | > 5 |  |  |  | 
O=c1c(-c2ccccc2)cccn1C(CN1CCC(O)C1)c1ccccc1 (stereo in doubt; 20a) | 465 | > 10 | > 10 |  |  |  | 
O=c1c(-c2ccc(OC(F)(F)F)cc2)cccn1C(CN1CCC(O)C1)c1ccccc1 (stereo unspecified) | 7.6 | > 10 | > 5 |  |  |  | 
CC(=O)c1ccc(-c2cccn(C(CN3CCC(O)C3)c3ccccc3)c2=O)s1 (stereo unspecified) | 38 | > 10 | > 10 |  |  |  | 
O=C(O)c1cccc(-c2cccn(C(CN3CCC(O)C3)c3ccccc3)c2=O)c1 (stereo unspecified) |  |  |  | 41 |  |  | 
O=c1c(-c2ccc(C(F)(F)F)cc2)cccn1C(CN1C=CC=CC=N1)c1ccccc1 (stereo unspecified) | 1400 | > 10 | > 10 |  |  |  | 
COc1ccc(F)cc1-c1cccn(C(CN2CCC(O)C2)c2ccccc2)c1=O (stereo unspecified) | 5.5 | 0.46 | > 10 |  | 32 |  | 

Structure (SMILES) | IC50 [1] [nM] | IC50 [2] [µM] | IC50 (Mu-type opioid receptor) [µM] | inhibition [3] [%] | ED50 [4] [nM] | IC50 ([2]; hek293) [µM] | IC50 (Mu-type opioid receptor; hek293) [µM]
Cc1cc(-c2cccn(C(CN3CCC(O)C3)c3ccccc3)c2=O)ccc1F (stereo unspecified) | 8.4 | > 10 | > 5 |  |  |  | 
COc1ccc(C(CN2CCCC2)n2cccc(-c3ccc(C(F)(F)F)cc3)c2=O)cc1 (stereo unspecified) | 320 | > 10 | > 10 |  |  |  | 
COc1ccc(Cl)cc1-c1cccn(C(CN2CCC(O)C2)c2ccccc2)c1=O (stereo unspecified) | 53 | > 10 | 0.19 |  |  |  | 
O=c1c(Nc2ccc(C(F)(F)F)cc2)cccn1C(CN1CCCC1)c1ccccc1 (stereo unspecified) | 82 | > 10 | 10 |  |  |  | 
O=Cc1ccccc1-c1cccn(C(CN2CCC(O)C2)c2ccccc2)c1=O (stereo unspecified) | 13 | > 10 |  |  |  |  | 
O=C(O)COc1cccc(C(CN2CCCC2)n2cccc(-c3ccc(C(F)(F)F)cc3)c2=O)c1 (stereo unspecified) | 420 | 5.6 | > 10 |  |  |  | 
COc1ccc(OC)c(-c2cccn(C(CN3CCC(O)C3)c3ccccc3)c2=O)c1 (stereo unspecified) | 6.9 | > 10 | 2.22 |  |  |  | 
CC(=O)c1ccc(-c2cccn(C(CN3CCC(O)C3)c3ccccc3)c2=O)cc1 (stereo unspecified) | 14 | > 10 | 1.75 |  |  |  | 
O=c1c(-c2ccc(Cl)cc2Cl)cncn1C(CN1CCCC1)c1ccccc1 (stereo unspecified) | 41 | > 10 | 9.6 |  | 615 |  | 
CCN(CC)c1ccc(C(CN2CCCC2)n2cccc(-c3ccc(C(F)(F)F)cc3)c2=O)cc1 (stereo unspecified) | 3080 | > 10 | > 10 |  |  |  | 
O=c1c(-c2ccccc2)ccnn1C(CN1CCCC1)c1ccccc1 (stereo unspecified) | 550 |  |  |  |  |  | 
O=c1c(-c2cccc(CO)c2)cccn1C(CN1CCC(O)C1)c1ccccc1 (stereo unspecified) | 9.6 | > 10 | > 5 |  |  |  | 
O=c1c(-c2ccc(Cl)cc2Cl)cccn1C(CN1CCCC1)c1ccccc1 (stereo unspecified) | 2.3 | > 10 | 2.1 |  |  |  | 
Nc1cccc(-c2cccn(C(CN3CCC(O)C3)c3ccccc3)c2=O)c1 (stereo unspecified) | 25 | > 10 | 2.91 |  |  |  | 
O=c1c(-c2ccccc2)cccn1C(CN1CCC(O)C1)c1ccccc1 (stereo in doubt; 14f) | 470 |  |  |  |  | > 10 | > 10
Cc1ccc(C(C)Nc2cccn(C(CN3CCCC3)c3ccccc3)c2=O)cc1 (stereo unspecified) | 330 | > 10 | > 10 |  |  |  | 
